Data set [1] is described as follows: Therapeutic index (vero CC50/ED50) against HSV-1. Conditions: herpes simplex virus, Vero cells; read-out: TI. In short, it runs like this:
(§1)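 Selectivity (TI) was calculated as Vero CC50 (SRB assay, 2 days continuous treatment) divided by plaque-reduction ED50 against the given HSV strain in Vero cells, using 50–100 PFU inoculum and a 2-day incubation.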

The subject of the next data set is Vero. Put plainly: In vitro cytotoxic concentration in vero cells. The data set is classed as functional. Conditions: Chlorocebus sabaeus. The gist of the method: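 Vero cell replication was measured by sulforhodamine B dye binding after 2 days of continuous compound exposure. CC50 is the concentration giving 50% inhibition relative to untreated control, calculated by nonlinear regression with a sigmoidal fit to dose-response data.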

In data set [2] the test system is Human alphaherpesvirus 2. The data set is described as follows: Inhibitory activity against HSV-2 in vero cells. The data set is classed as functional, herpes simplex virus. The conditions noted are these: Human alphaherpesvirus 2, Vero; read-out: ED50 (the source's name). In short, it runs like this: (§2)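 Plaque-elimination assay. Cells were infected with 50–100 PFU of HSV-1 (KOS) or HSV-2 (186 or plaque-purified 186 stocks, 333, G) and adsorbed for 1 h, then overlaid with 0.5% FCS medium ± compound, in duplicate. After 2 days, wells were crystal-violet stained and plaques counted by eye; ED50 was taken from a sigmoidal nonlinear fit.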

Data set [3] relates to Human alphaherpesvirus 1. The data set is described as follows: Inhibitory activity against HSV-1 in vero cells. The class given is functional, herpes simplex virus. Conditions: Human alphaherpesvirus 1, Vero; read-out: ED50 (the source's name). In short, it runs like this: as §2
Data set [4] can be described thus: Therapeutic index (vero CC50/ED50) against HSV-2. The conditions noted are these: herpes simplex virus, Vero cells; read-out: TI. In short, it runs like this:
as §1

Data set [5] concerns Human alphaherpesvirus 1. Put plainly: Inhibitory activity against HSV-1 in vero cells; NA= not active. The class given is functional, organism-based. Conditions: herpes simplex virus. In short, it runs like this:
as §2

Data set [6] has as its system Human alphaherpesvirus 2. Put plainly: Inhibitory activity against HSV-2 in vero cells; NA= not active. The data set is classed as functional, organism-based. Conditions: herpes simplex virus. In short, it runs like this:
as §2

Data set [7] is described as follows: Therapeutic index (vero CC50/ED50) against HSV-2; NA= not active. Conditions: herpes simplex virus. The gist of the method: as §1
Data set [8] deals with Human alphaherpesvirus 1. The data set is described as follows: Inhibitory activity against HSV-1 in vero cells; NA= not active at 100 uM. The data set is classed as functional, organism-based. Conditions: herpes simplex virus. In short, it runs like this: as §2
For data set [9], the system named is herpes simplex virus. The data set is described as follows: Anti-HSV activity against HSV-2 (333) strain. The data set is classed as functional. In short, it runs like this:
as §2

Data set [10] concerns herpes simplex virus. The data set is described as follows: Anti-HSV activity against HSV-2 (G) strain. The class given is functional. The gist of the method:
as §2

Data set [11] in a line: Therapeutic index against HSV-2 (G). The conditions noted are these: herpes simplex virus; read-out: TI. In short, it runs like this: as §1
Data set [12] deals with herpes simplex virus. Put plainly: Anti-HSV activity against HSV-2 (186, c2) strain. The class given is functional. The gist of the method: as §2
The nature of data set [13]: Therapeutic index against HSV-2 (186, c2). Conditions: herpes simplex virus; read-out: TI. In short, it runs like this: as §1
Data set [14] in a line: Therapeutic index against HSV-2 (186, c4). Conditions: herpes simplex virus; read-out: TI. In short, it runs like this: as §1
Data set [15] relates to herpes simplex virus. The data set is described as follows: Anti-HSV activity against HSV-2 (186, c4) strain. The data set is classed as functional. The gist of the method:
as §2

Data set [16] concerns herpes simplex virus. Put plainly: Anti-HSV activity against HSV-2 (186) strain. The class given is functional. In short, it runs like this: as §2
Data set [17] in a line: Therapeutic index against HSV-2 (333). The conditions noted are these: herpes simplex virus; read-out: TI. In short, it runs like this: as §1
Data set [18] deals with herpes simplex virus. The data set is described as follows: Anti-HSV activity against HSV-1 (KOS) strain. The class given is functional. In short, it runs like this: as §2
A short description of data set [19]: Therapeutic index against HSV-1 (KOS). Conditions: herpes simplex virus; read-out: TI. The gist of the method:
as §1

For data set [20], the system named is Human alphaherpesvirus 2. Put plainly: Inhibitory activity against HSV-2 in vero cells; NA= not active, at 50 uM no toxicity. The data set is classed as functional, organism-based. The conditions noted are these: herpes simplex virus. In short, it runs like this:
as §2

Molecules are shown by their SMILES. The source made the active and inactive calls. The rule behind the calls is not given here.

Here are results for 21 compounds from ChEMBL document CHEMBL1145894, “Anti-herpes simplex virus activity of substituted 1-hydroxyacridones” (J Med Chem, 2003).

What is called CC50 is the concentration giving 50% cytotoxicity. Low readings indicate greater toxicity to the cells, high ones lower toxicity to the cells.

On to `Nc1nc2c(ncn2COCCO)c(=O)[nH]1` [ACYCLOVIR], for which the selectivity ratio is more than 800 in [1] and more than 160 in data set [4]. The compound also displayed a CC50 in the data set on Vero of more than 400 µM. For the same compound, the EC50 stood at 2.5 µM in the data set with Human alphaherpesvirus 2 [2] and 0.5 µM in the data set on Human alphaherpesvirus 1 [3].

As to `Oc1cc(O)c2c(O)c3cc(Cl)cc(Cl)c3nc2c1`, the figures for the selectivity ratio in data set [1] and in data set [4] were more than 5 and more than 8.3, respectively. In the data set with Vero, this compound displayed a 50% cytotoxic concentration (CC50) of more than 100 µM. Also, the EC50 in the data set with Human alphaherpesvirus 2 [2] is 20 µM; in the data set on Human alphaherpesvirus 1 [3], 12 µM.

In the data set on Vero, `Cc1cc(O)c2c(=O)c3cccc(Cl)c3[nH]c2c1` gave a CC50 of 13 µM. In addition, the ED50 result with Human alphaherpesvirus 1 [5] and in the data set on Human alphaherpesvirus 2 [6] was “inactive” in each case.

Regarding `O=c1c2cccc(Cl)c2[nH]c2cc(O)cc(O)c12`, the selectivity ratio in [1] was 13. For the same compound, the CC50 with Vero was determined as 60 µM. Also, the TI entry in data set [7] is recorded as “Not Active”. Further, the EC50 in the data set with Human alphaherpesvirus 2 [2] is more than 30 µM; in the data set on Human alphaherpesvirus 1 [3] it was 4 µM.

In turn, `COc1cc(O)c2c(O)c3cc(O)ccc3nc2c1` registered a CC50 with Vero of 25 µM. For the same compound, in the data set with Human alphaherpesvirus 2 [2], the EC50 is less than 10 µM.

In the data set on Vero, `O=c1c2cccc(Cl)c2[nH]c2cc3ccccc3c(O)c12` displayed a 50% cytotoxic concentration (CC50) of more than 100 µM. Besides, the ED50 entry with Human alphaherpesvirus 1 [8] is “inactive”.

In the data set with Vero, `COc1cc(O)c2c(=O)c3cccc(Cl)c3n(C)c2c1` registered a CC50 of more than 100 µM. For the same compound, the EC50 in the data set on Human alphaherpesvirus 2 [2] was more than 50 µM; with Human alphaherpesvirus 1 [3], more than 100 µM.

Take `O=c1c2c(O)cc(O)cc2[nH]c2cccc(Cl)c12`: the selectivity ratio in data set [1] amounted to 7. Moreover, in the data set on Vero, the half-maximal cytotoxic concentration (CC50) amounted to 70 µM. Moreover, the EC50 in the data set on Human alphaherpesvirus 1 [3] was found to be 10 µM.

Regarding `Cc1cccc2nc3cc(O)cc(O)c3c(O)c12`, the selectivity ratio in [1] was 1.4. In addition, in the data set on Vero, the cytotoxic concentration (CC50) is 60 µM. Further, the EC50 in the data set on Human alphaherpesvirus 1 [3] is 44 µM.

For the compound `COc1cccc2c(O)c3c(O)cc(O)cc3nc12`, the ED50 was 0.7 µM with herpes simplex virus [9]; 0.5 µM in the data set with herpes simplex virus [10]; 0.6 µM with herpes simplex virus [12]; 1.2 µM with herpes simplex virus [15]; 0.6 µM with herpes simplex virus [16]; 2.2 µM in the data set with herpes simplex virus [18]. The selectivity ratio in data set [11] turned out to be 60; in [1], 13; in data set [13], 50; in [14], 25; in data set [17], 43; in [19], 14. The selectivity ratio in data set [4] was 50. Moreover, the CC50 with Vero turned out to be 30 µM. Besides, the EC50 with Human alphaherpesvirus 2 [2] was determined as 0.6 µM; with Human alphaherpesvirus 1 [3] it was 2.2 µM.

`Oc1cc(O)c2c(O)c3cc(O)ccc3nc2c1`: the selectivity ratio in [1] came to 2.7. In the data set with Vero, this compound displayed a CC50 of 40 µM. In addition, the EC50 in the data set with Human alphaherpesvirus 1 [3] is 15 µM.

`COc1cc(O)c2c(O)c3cc(OC)ccc3nc2c1` gave a 50% cytotoxic concentration (CC50) in the data set with Vero of more than 50 µM. The EC50 in the data set with Human alphaherpesvirus 2 [2] is more than 10 µM.

Take `O=c1c2cc(Cl)ccc2[nH]c2cc(O)cc(O)c12`: the selectivity ratio in data set [1] and in [4] was 3.5 throughout. Also, half-maximal cytotoxicity with Vero (CC50) was put at 52 µM. The results for the EC50 with Human alphaherpesvirus 2 [2] and in the data set with Human alphaherpesvirus 1 [3] were 15 µM and 16 µM, respectively.

For the compound `Cc1cccc2c(O)c3c(O)cc(O)cc3nc12`, the selectivity ratio stood at 4 in [1] and 2.1 in data set [4]. In the data set on Vero, this compound registered a CC50 of 32 µM. The EC50 came to 15 µM in the data set on Human alphaherpesvirus 2 [2] and 8 µM in the data set on Human alphaherpesvirus 1 [3].

For the compound `COc1cc(O)c2c(O)c3cccnc3nc2c1`, the ED50 entry in the data set on Human alphaherpesvirus 2 [20] is “inactive”. The CC50 with Vero was found to be 5.5 µM.

On to `O=c1c2ccccc2[nH]c2cc(O)cc(O)c12`, for which the selectivity ratio in data set [1] came out at 1.5. For the same compound, in the data set on Vero, it took 68 µM to reach half-maximal cytotoxicity (CC50). The EC50 with Human alphaherpesvirus 1 [3] was determined as 45 µM.

With `COc1cc(O)c2c(O)c3cccc(OC)c3nc2c1`, the CC50 with Vero was more than 50 µM. For the same compound, the EC50 in the data set on Human alphaherpesvirus 2 [2] is more than 50 µM.

In turn, `COc1cc(O)c2c(=O)c3cccc(Cl)c3[nH]c2c1` showed a CC50 in the data set on Vero of more than 100 µM. The EC50 with Human alphaherpesvirus 1 [3] is more than 50 µM. Also, in the data set on Human alphaherpesvirus 2 [6], the ED50 entry is “inactive”.

As for `O=C(O)CP(=O)(O)O` [FOSFONET], the selectivity ratio in data set [1] turned out to be 29. This compound also had a CC50 in the data set with Vero of 3500 µM. Also, in the data set with Human alphaherpesvirus 1 [3], the EC50 was 240 µM.

`Cn1c2cc(O)cc(O)c2c(=O)c2cccc(Cl)c21` had a cytotoxic concentration (CC50) in the data set on Vero of 50 µM. In addition, the values for the EC50 in the data set on Human alphaherpesvirus 2 [2] and in the data set on Human alphaherpesvirus 1 [3] were more than 30 µM and more than 50 µM, respectively.

For `O=c1c2ccc(Cl)cc2[nH]c2cc(O)cc(O)c12`, the selectivity ratio in data set [1] worked out at 3. Besides, it took 29 µM to reach half-maximal cytotoxicity in the data set with Vero (CC50). In data set [7], the TI entry is recorded as “Not Active”. In addition, the EC50 in the data set on Human alphaherpesvirus 1 [3] came out at 10 µM.
